Shown are actives, neighbours in structure and some others; about 4.1% of the full set was active somewhere.
hERG protect: hERG (human) protection from proarrhythmic block. Q12809. CHO-hERG, FluxOR thallium flux, dofetilide IC70 present. activation (rescue from dofetilide block), less the hit threshold, % at 10 µM. 310,000 compounds, 0.51% hits;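 active = activation above the mean of controls blocked by dofetilide plus 5 SD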;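 note: thallium influx through hERG after potassium depolarization seen as dye fluorescence rise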
KCNQ1 act: potentiates or activates the human KCNQ1 potassium channel; 310,000 compounds, 0.35% hits; CHO-K1 KCNQ1, thallium flux FluxOR fluorescence; active compounds read high; B-score at 10 µM;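 active = fluorescence ratio B-score, a plate-corrected score, at least three library SD, with initial intensity B-score within 5 SD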
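System: CHO-K1 cells stably expressing KCNQ1 / Medium: assay buffer for compound exposure, DMSO matched across wells / Reagent: thallium- and potassium-containing depolarizing buffer / Compound: one concentration, matched DMSO / Incubation: 20 min compound pretreatment at room temperature / Measured by: kinetic FluxOR fluorescence, 10 s baseline plus 110 s post-stimulus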
KCNK3 inh: human KCNK3 channel inhibition, primary screen; O14649; 340,000 compounds, 0.84% hits; B-score at 10 µM; CHO-KCNK3 thallium flux, FluxOR fluorescence; active compounds read low;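 active = B-score under library mean minus 4 SD, starting fluorescence ratio at most library mean plus 5 SD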;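 note: more negative B-score means stronger inhibition of thallium flux through KCNK3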
Target sequence (O14649 whole entry, looked up): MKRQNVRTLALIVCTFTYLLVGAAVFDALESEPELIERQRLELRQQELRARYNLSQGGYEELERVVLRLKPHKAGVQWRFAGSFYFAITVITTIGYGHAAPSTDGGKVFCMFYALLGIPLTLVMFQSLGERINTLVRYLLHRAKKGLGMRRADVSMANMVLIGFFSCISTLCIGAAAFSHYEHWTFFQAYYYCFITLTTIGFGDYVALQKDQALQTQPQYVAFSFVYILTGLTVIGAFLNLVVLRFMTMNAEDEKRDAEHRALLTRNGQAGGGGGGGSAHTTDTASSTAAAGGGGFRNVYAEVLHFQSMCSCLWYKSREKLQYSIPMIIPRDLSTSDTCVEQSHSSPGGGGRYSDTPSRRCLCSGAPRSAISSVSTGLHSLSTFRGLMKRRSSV
KCNK9 block: inhibitors of human KCNK9 two-pore domain potassium channel; 310,000 compounds, 1.2% hits; AID 488922; HEK293 KCNK9, FluxOR thallium flux fluorescence; active compounds read low; Q9NPC2; B-score at 10 µM;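 active = ratio B-score over 3 SD below the library mean, with starting fluorescence within 5 SD of its mean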;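 note: negative B-score means less thallium flux so channel inhibition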
Target sequence (Q9NPC2 whole entry, looked up, the tested form may be a part): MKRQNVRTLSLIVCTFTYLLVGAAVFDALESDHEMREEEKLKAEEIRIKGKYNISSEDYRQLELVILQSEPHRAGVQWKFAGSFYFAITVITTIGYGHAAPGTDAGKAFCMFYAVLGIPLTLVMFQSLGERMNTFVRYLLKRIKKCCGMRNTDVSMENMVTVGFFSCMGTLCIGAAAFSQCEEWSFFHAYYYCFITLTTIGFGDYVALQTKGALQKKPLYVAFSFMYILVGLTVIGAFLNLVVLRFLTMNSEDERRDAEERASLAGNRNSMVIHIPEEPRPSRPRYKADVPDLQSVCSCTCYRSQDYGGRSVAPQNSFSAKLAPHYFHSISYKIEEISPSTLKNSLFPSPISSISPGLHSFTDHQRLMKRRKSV
Cl transport mod: modulators of human KCC2 chloride dependent transport. Q9H2X9. AID 1456. B-score of Tl+ flux slope (higher = more flux/activation; lower = inhibition) at 10 µM. 190,000 compounds, 2.2% hits. KCC2 cells, thallium flux FluoZin-2 fluorescence;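 active = thallium flux slope and its plate-corrected score both differing from the plate sample mean at a set confidence after two filtering rounds, in either direction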;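 note: slope of fluorescence scaled to starting intensity during 10 to 20 s after thallium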
KCNQ1 inh: human KCNQ1 channel inhibition | 310,000 compounds, 1.3% hits | P51787 | CHO-K1 KCNQ1, FluxOR thallium flux fluorescence; active compounds read high | B-score at 10 µM;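 active = compounds whose thallium flux B-score, printed positive for inhibition, exceeds three library SD while starting fluorescence stays within three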;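 note: channel opened by potassium depolarization with thallium stimulus after 20 min compound exposure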
KCC2 secondary: confirmation of human KCC2 transport modulators; 3,700 compounds, 15% hits; shares compounds with Cl transport mod; normalised thallium flux (F/F0 slope) at 10 µM; HEK293-KCC2, thallium flux, FluoZin2 fluorescence; active compounds read high;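 active = thallium flux slope above the same plate's solvent-only control mean plus 3 SD; inconclusive = the two replicate wells disagree; inactive = no significant difference from solvent-only control wells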
KCC2 bumet counter: bumetanide-insensitive thallium flux in KCC2 cells with ouabain, counter-screen | shares compounds with Cl transport mod | HEK293-KCC2 + bumetanide/ouabain, thallium flux FluoZin2; active compounds read high | normalized thallium flux at 10 µM | 3,700 compounds, 49% hits;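 active = thallium entry rate above the same plate's blocked-transporter control wells by more than 3 SD; inconclusive = the two repeat wells disagree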;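 note: raw slope of fluorescence over initial fluorescence between 10 and 20 s after thallium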
KCC2 secondary2: KCC2 (human) modulation, second secondary assay | shares compounds with Cl transport mod | HEK293-KCC2, thallium flux FluoZin2 fluorescence; actives lie on both sides; F/F0 rise rate, 10–20 s post-thallium | normalized thallium flux at 10 µM | 3,700 compounds, 23% hits | AID 1715;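 active = thallium flux slope more than 3 SD above or below the plate's solvent-only control mean, mostly below; inconclusive = the two repeat wells disagreed; inactive = no significant shift from solvent-only controls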
HEK293 Tl flux: acts in parental HEK cells, KCC2 counter-screen; HEK293 parental cells, thallium flux FluoZin2, ouabain; baseline-ratio fluorescence slope, 10–20 s after thallium; 3,700 compounds, 46% hits; shares compounds with Cl transport mod; thallium flux rate (normalised fluorescence) at 10 µM; AID 1716;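 active = thallium flux rate significantly above the same plate's solvent-only control wells, beyond their mean plus 3 SD; inconclusive = the two replicate wells gave conflicting results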
KCC2 retest ouab: KCC2 (human) modulation, ouabain retest. shares compounds with Cl transport mod. HEK293-KCC2, thallium flux FluoZin2 fluorescence; bidirectional: low = inhibitor, high = activator. raw Tl+ flux slope (below DMSO = inhibition, above = activation) at 10 µM. 3,700 compounds, 48% hits;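 active = thallium flux slope beyond 3 SD from same-plate DMSO control mean in most replicates, usually higher, sometimes lower; inconclusive = repeat tests gave conflicting results; inactive = no significant difference from controls in most replicates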;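 note: slope of initial-normalized fluorescence between seconds 10 and 20 after thallium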
HEK counter2: parental HEK flux effect, counter-screen 2; shares compounds with Cl transport mod; HEK293 parental, thallium flux FluoZin-2 fluorescence slope; thallium flux slope at 10 µM; 3,700 compounds, 33% hits;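 active = thallium flux slope above the same plate's solvent-control mean plus 3 SD in both duplicate wells; inconclusive = duplicate wells that disagreed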;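 note: run without ouabain in cells lacking the KCC2 cotransporter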
A number is an active result; n = inactive; u = inconclusive; x = no result shown.

SMILES	hERG protect	KCNQ1 act	KCNK3 inh	KCNK9 block	Cl transport mod	KCNQ1 inh	KCC2 secondary	KCC2 bumet counter	KCC2 secondary2	HEK293 Tl flux	KCC2 retest ouab	HEK counter2
O=C(C1CC1)N1CCc2cc(S(=O)(=O)NC3CCN(Cc4ccccc4)CC3)ccc21	n	n	n	n	x	n	n	u	u	n	0.0158	n
Oc1ccccc1/C=N/NC(=S)NC1CC2CCC1C2 (stereo not drawn)	n	n	n	n	15	n	n	0.037	n	0.016	0.03	u
COc1ccc(OC)c(NC(=O)COC(=O)C2CCC2)c1	x	x	n	x	x	x	x	x	x	x	x	x
COc1ccc(C2/C=C\CN(C(=O)CC(C)(C)C)CC(=O)N2Cc2ccc(F)cc2)cc1 (stereo not drawn)	n	n	n	n	n	n	x	x	x	x	x	x
Cc1cccc(-c2nc(=S)c3c(o2)CCCC3)c1	n	n	n	n	53	n	0.015	0.03	n	0.015	u	u
Cc1ccc(O)c(C(=O)CC(=O)c2cccc(F)c2)c1	n	27	n	n	51	n	n	0.05	0.059	0.058	0.055	0.053
CNc1ccc(/C=C(\CCC(=O)O)c2nc3ccccc3s2)cc1[N+](=O)[O-]	n	n	n	n	-5.5	n	n	n	0.025	n	0.013	n
Cc1ccc2c(c1)C1CN(C)CCC1N2C(=S)NC(=O)c1ccc(Br)cc1 (stereo not drawn)	n	22	n	n	133	n	0.041	0.11	u	0.13	0.085	0.035
COc1cc(NC(=O)CSc2nccc(=O)[nH]2)c(C)cc1[N+](=O)[O-]	n	n	n	n	-3.4	n	n	n	n	n	n	n
Cc1cccnc1Nc1nc(-c2ccccn2)cs1	n	n	n	n	n	n	x	x	x	x	x	x
COc1ccc(S(=O)(=O)N2CCN(C(=O)c3cc(-c4ccc(C)cc4)n[nH]3)CC2)cc1	n	n	n	n	x	n	x	x	x	x	x	x
O=C(O)/C=C/c1ccc(S(=O)(=O)NCc2cccnc2)cc1	n	n	n	n	3.8	n	n	n	n	n	n	n
Cc1nc2c(-c3ccccc3)c(C)[nH]n2c(=O)c1Cc1ccccc1	n	n	n	n	4.93	n	n	0.0195	n	0.0149	u	0.0164
O=C(O)c1ccc(NC(C(=O)c2ccccc2)c2ccccc2)cc1 (stereo not drawn)	x	x	n	x	x	x	x	x	x	x	x	x
CCOC(=O)c1cc(CC)sc1NC(=O)COC	n	n	n	n	x	n	x	x	x	x	x	x
Cc1ccc(OCCNC(=O)C(C)SCC(=O)Nc2ccc(F)cc2)cc1 (stereo not drawn)	x	x	n	x	x	x	x	x	x	x	x	x
COCCNC(=O)CN1C(=O)NC(c2ccccc2)(c2ccccc2)C1=O	n	n	n	n	x	n	x	x	x	x	x	x
COc1ccc(C(CC(=O)Nc2ccc(C)cn2)N2Cc3ccccc3C2=O)cc1 (stereo not drawn)	n	n	n	n	x	n	x	x	x	x	x	x
Cc1ccccc1OCc1n[nH]c(=S)n1Cc1ccccc1	n	n	n	n	6.1	n	n	0.029	0.041	0.024	0.03	0.031
CCC(=O)NNC(=S)NC(=O)c1ccc(C)cc1	n	n	n	n	7.6	n	u	0.0202	n	0.0132	n	u
CCN(CC)c1ccc(NC(=O)COC(=O)COc2ccccc2[N+](=O)[O-])cc1	n	n	n	n	-6.8	n	n	n	n	n	n	n
Cc1c(O)ccc2c(CN(C)Cc3ccccc3)cc(=O)oc12	n	n	n	n	-6.62	n	n	n	n	u	0.0153	n
O=C(N/N=C/c1ccc(N2CCOCC2)cc1)c1ccncc1	x	x	n	x	x	x	x	x	x	x	x	x
Cc1nc(CNC(=O)c2cc(COc3ccc(F)cc3Cl)on2)cs1	n	n	n	n	-4.6	n	n	n	n	n	0.0146	n
Cc1ccc(/C=C2\SC(=S)N(CCCC(=O)NC3CCCC3)C2=O)cc1	n	n	n	n	x	n	x	x	x	x	x	x
SMILES	hERG protect	KCNQ1 act	KCNK3 inh	KCNK9 block	Cl transport mod	KCNQ1 inh	KCC2 secondary	KCC2 bumet counter	KCC2 secondary2	HEK293 Tl flux	KCC2 retest ouab	HEK counter2
O=C1Nc2ccc(C(F)(F)F)cc2N2CCCC12 (stereo not drawn)	n	n	x	n	x	n	x	x	x	x	x	x
CCOc1cc(N)c(Cl)cc1C(=O)NCC1CN(Cc2ccc(F)cc2)CCO1 (stereo not drawn)	n	n	n	n	x	n	x	x	x	x	x	x
CC(=O)c1ccc(C(=O)N2CCCC(C(=O)c3cc(F)ccc3F)C2)s1 (stereo not drawn)	n	n	n	n	n	n	x	x	x	x	x	x
CN(CC(=O)Nc1ccccc1F)Cc1cccs1	n	n	n	n	x	n	x	x	x	x	x	x
CCOc1ccc(C(=O)COC(=O)c2c(-c3ccccc3)noc2C)cc1	n	n	n	n	x	n	x	x	x	x	x	x
CC(C)C(NC(=O)c1ccccc1Br)c1ccccc1 (stereo not drawn)	n	n	n	n	n	n	x	x	x	x	x	x
Cc1[nH]c(=S)sc1Cc1ccc(Cl)c(Cl)c1	n	n	x	n	48.6	n	u	0.0844	u	0.0365	0.0483	0.0149
COCCn1c(-c2ccc(Cl)cc2Cl)nc2c(c(=O)c3ccccc3n2C)c1=O	n	n	n	n	-3.4	n	n	n	0.024	u	0.013	n
O=c1c2ccccc2nnn1Cc1ccccn1	n	n	n	n	-4.98	n	n	u	n	n	n	n
CSc1ccccc1NC(=S)N/N=C/c1cccn1Cc1ccc(F)cc1	n	n	n	-7.86	4.14	n	n	0.0106	n	0.0106	n	0.0135
O=C(NNC(=S)Nc1cccc(Cl)c1)c1ccccc1OC(F)F	n	n	n	n	6.4	9	n	0.033	n	0.017	0.036	0.012
O=C(NCc1ccccc1)Nc1cccn(Cc2ccc(F)cc2)c1=O	n	n	n	n	n	n	x	x	x	x	x	x
CC(C)(C)c1csc(NC(=O)c2cccnc2)n1	n	n	n	n	x	n	x	x	x	x	x	x

High-throughput results deposited in PubChem BioAssay by several laboratories.
